From paper PMC11309612 (Medicine, 2024)
Where “and” joins values, the source holds several entries; their conditions need not be identical. Equal entries are not always repeated. Where two headings read alike, the source gives them in different places.

Assays:
U-87 MG cells [1] = assay: Annexin V and Propidium iodide staining apoptosis assay in flow cytometry; type: cell-based, human; settings: for Increase of late apoptotic effects compared to U-87 MG control group: IC50 concentration, 48th hour
How it was run: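 U-87 MG cells were cultured in EMEM with 10% FBS, 1% penicillin-streptomycin and 1% L-glutamine at 37°C in 5% CO2. Cells were exposed for 48 h to 150 μM test compound or 45 μM comparator, with 0.1% DMSO as control. They were detached, pelleted and washed twice in cold PBS. Annexin V/PI staining ran 20 min at room temperature in the dark, then binding buffer was added and flow cytometry was read within 30 min. Quadrant %, n = 3, mean ± SD.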

U-87 MG cells [2] = assay: Mitochondrial membrane integrity; type: cell-based, human; settings: for Increase of mitochondrial depolarization levels compared to the control: IC50 concentration, 48th hour; for JC-1-positive cells % (lower quadrant), mitochondrial depolarization: JC-1, IC50 concentration, n = 3, mean ± SD, control 12.3 ± 2.0
How it was run: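 U-87 MG cells were treated for 48 h with 150 μM test compound or 45 μM comparator, with 0.1% DMSO as control. Cells were pelleted at 1200 rpm for 5 min and incubated in JC-1 working solution for 15 min at 37°C. They were washed, resuspended in kit assay solution and read by flow cytometry. Upper-quadrant (viable) and lower-quadrant (JC-1-positive, depolarised) percentages were recorded; n = 3, mean ± SD.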

[3] = tested on: U-87 MG human glioblastoma cells; assay: WST-1 antiproliferative assay in U-87 MG cells; type: cell-based; settings: for IC50: read-out: IC50 according to WST-1 results; for % viability value at the highest concentration: WST-1, highest concentration (500 µM)
How it was run: (§1)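 U-87 MG glioblastoma cells or BJ foreskin fibroblasts were seeded at 3 × 10^3 per well and left 24 h. Test compound, freshly diluted in medium, was applied at 0.97–500 µM (ten concentrations) for 24 or 48 h. WST-1 reagent was added per kit and absorbance read at 540 nm. There were 7 wells per concentration and 3 independent experiments. The 0.1% DMSO control was set to 100% viability, and IC50 was derived from the % viability values.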

U-87 MG cells [4] = assay: Caspase-3 activation in flow cytometry; type: cell-based, human; settings: for Caspase-3 levels compared to the control / Caspase-3-positive cells % (lower right quadrant): IC50 concentration; for Caspase-3 levels compared to the control: 48th hour; for Caspase-3-positive cells % (lower right quadrant): n = 3, mean ± SD, control 0.6 ± 0.3
How it was run: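 U-87 MG cells were seeded at 1 × 10^5 per well in 6-well plates and exposed for 48 h to 150 μM test compound or 45 μM comparator, with 0.1% DMSO as control. After a PBS wash, cells were fixed and permeabilised with cytofix/cytoperm for 20 min on ice, then stained with PE rabbit anti-active caspase-3 for 30 min at room temperature. Flow cytometry gave quadrant %; n = 3, mean ± SD.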

[5] = tested on: BJ human healthy fibroblast cells; assay: WST-1 cytotoxicity assay in BJ cells; type: cell-based; settings: for IC50: read-out: IC50 according to WST-1 results
How it was run: as §1

`O=NN(CCCl)C(=O)NCCCl` [Carmustine, carmustine] was tested, and the viability at 45.68 µM (U-87 MG cells [1]; Homo sapiens, U-87 MG, read-out: Viable cells % (lower left quadrant)) was 57.6 ± 6.96%, the “Increase of late apoptotic effects compared to U-87 MG control group” value (U-87 MG cells [1]) was “approximately 3 times” and the viability at 45.68 µM (U-87 MG cells [2]; Homo sapiens, U-87 MG, 48 h, read-out: Viable cells % (upper quadrant)) was 41.4 ± 3.8%. The “Increase of mitochondrial depolarization levels compared to the control” value (U-87 MG cells [2]) was ~4.7 times, the “JC-1-positive cells % (lower quadrant), mitochondrial depolarization” value (U-87 MG cells [2]; 48 h) was 58.6 ± 3.80% and the IC50 ([3]; Homo sapiens, U-87 MG, 24 h) was 40.6 µM. For the same compound, the IC50 ([3]; Homo sapiens, U-87 MG, 48 h) was 45.7 µM, the viability at 45.68 µM (U-87 MG cells [4]; Homo sapiens, U-87 MG, 48 h, read-out: Viable cells % (lower left quadrant)) was 96.2 ± 0.9% and the “Caspase-3 levels compared to the control” value (U-87 MG cells [4]) was “did not show any difference”. For the same compound, the “Caspase-3-positive cells % (lower right quadrant)” value (U-87 MG cells [4]; 48 h) was 3.8 ± 1.0%, the IC50 ([5]; Homo sapiens, BJ, 24 h) was 144 µM and the IC50 ([5]; Homo sapiens, BJ, 48 h) was 81.4 µM.
`NC(=O)[C@H](CCCN=C(N)CCl)NC(=O)c1ccccc1` [Cl-amidine, chlorine-amidine] was tested, and the “Increase of late apoptotic effects compared to U-87 MG control group” value (U-87 MG cells [1]) was 2.5 times, the “Increase of mitochondrial depolarization levels compared to the control” value (U-87 MG cells [2]) was “approximately 4.5 times” and the “JC-1-positive cells % (lower quadrant), mitochondrial depolarization” value (U-87 MG cells [2]; 48 h) was 54.7% and 54.7 ± 11.60%. The “% viability value at the highest concentration” value ([3]; U-87 MG, 24 hours) was 41.16%, the “% viability value at the highest concentration” value ([3]; U-87 MG, 48 hours) was 35.64% and the IC50 ([3]; U-87 MG cells, 24 h incubation) was 256 µM. For the same compound, the IC50 ([3]; U-87 MG cells, 48 h incubation) was 150 µM, the “Caspase-3 levels compared to the control” value (U-87 MG cells [4]) was “did not show any difference” and the “Caspase-3-positive cells % (lower right quadrant)” value (U-87 MG cells [4]; 48 h) was 2.8 ± 0.9%. The IC50 ([5]; BJ cells, 24 h incubation) was 604 µM and the IC50 ([5]; BJ cells, 48 h incubation) was 549 µM.
Work on `O=P1(N(CCCl)CCCl)NCCCO1` (stereo not shown) [Cyclophosphamide, cyclophosphamide] yielded an IC50 ([3]; Homo sapiens, U-87 MG, 24 h) of 581 µM, an IC50 ([3]; Homo sapiens, U-87 MG, 48 h) of 580 µM and an IC50 ([5]; Homo sapiens, BJ, 24 h) of 650 µM. For the same compound, the IC50 ([5]; Homo sapiens, BJ, 48 h) was 3970 µM and the “Cytotoxic effect on BJ cells” value ([5]; WST-1, especially at the 48th hour) was “did not have a cytotoxic effect”.
